Activity calls are given as the source filed them. The rule behind the calls is not given here.
Experiments:
[1] = Toxicity in 6 hrs post fertilized zebrafish embryo assessed as teratogenic effect by measuring malformation of notochord up to 50 uM up to 120 hrs post fertilization by inverted microscopic method; assay type: tissue-based, Danio rerio; conditions: in vivo
[2] = system: Ebolavirus; experiment: Antiviral activity against Ebolavirus H. sapiens-wt/1995/Kikwit-9510621 infected in human HeLa cells assessed as inhibition of viral infection at 2 uM treated simultaneously with viral infection and measured after 24 hrs by EboV GP immunostaining based high content imaging analysis; assay type: functional, organism-based
[3] = system: Ebolavirus; experiment: Antiviral activity against Ebolavirus H. sapiens-wt/1995/Kikwit-9510621 infected in human HeLa cells assessed as inhibition of viral infection pretreated for 2 hrs followed by viral infection and measured after 48 hrs by EboV GP immunostaining based high content imaging analysis; assay type: functional, organism-based; conditions: Orthoebolavirus, H. sapiens-wt/1995/Kikwit-9510621, HeLa; for EC50: read-out: EC50
[4] = Toxicity in 6 hrs post fertilized zebrafish embryo assessed as teratogenic effect by measuring scoliosis up to 50 uM up to 120 hrs post fertilization by inverted microscopic method; parameters: species or system Danio rerio; conditions: in vivo
[5] = system: HeLa; experiment: Induction of lysosomotropism in human HeLa cells infected with Ebolavirus assessed as expansion of acid compartments at 2 uM for 2 hrs by acridine orange staining based assay; assay type: functional, cell-based
Summary of the method: (§1)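 HeLa cells were pretreated with compound for 2 h, then given acridine orange for 30 min and washed. Red AO fluorescence in acidic compartments was imaged, and total intensity and average area were scored by high-content imaging. Eight wells per point, about 3000 cells/well, mean ± SD, representative of three independent experiments.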

[6] = Toxicity in 6 hrs post fertilized zebrafish embryo assessed as lethal effect on heart beat up to 50 uM up to 120 hrs post fertilization by inverted microscopic method; assay type: tissue-based, Danio rerio; conditions: in vivo
[7] = Toxicity in 6 hrs post fertilized zebrafish embryo assessed as mortality up to 120 hrs post fertilization; parameters: species or system Danio rerio; conditions: in vivo
[8] = Toxicity in 6 hrs post fertilized zebrafish embryo assessed as teratogenic effect by measuring malformation of head up to 50 uM up to 120 hrs post fertilization by inverted microscopic method; assay type: tissue-based, Danio rerio; conditions: in vivo
[9] = system: HeLa; experiment: Induction of lysosomotropism in human HeLa cells infected with Ebolavirus assessed as increase in red fluorescence at 2 uM for 2 hrs by acridine orange staining based assay; assay type: functional, cell-based; summary of the method: as §1
[10] = Toxicity in 6 hrs post fertilized zebrafish embryo assessed as teratogenic effect by measuring malformation of tail up to 50 uM up to 120 hrs post fertilization by inverted microscopic method; assay type: tissue-based, Danio rerio; conditions: in vivo
[11] = Toxicity in 6 hrs post fertilized zebrafish embryo assessed as teratogenic effect by measuring yolk absorption up to 50 uM up to 120 hrs post fertilization by inverted microscopic method; parameters: species or system Danio rerio; conditions: in vivo
[12] = Toxicity in 6 hrs post fertilized zebrafish embryo assessed as teratogenic effect by measuring malformation of eyes up to 50 uM up to 120 hrs post fertilization by inverted microscopic method; parameters: species or system Danio rerio; conditions: in vivo
[13] = Toxicity in 6 hrs post fertilized zebrafish embryo assessed as tail detachment up to 50 uM up to 120 hrs post fertilization by inverted microscopic method; parameters: species or system Danio rerio; conditions: in vivo
[14] = Selectivity index, ratio of LC50 for toxicity in transgenic zebrafish embryo assessed as mortality to EC50 for Ebolavirus H. sapiens-wt/1995/Kikwit-9510621; conditions: read-out: Selectivity Index
[15] = Toxicity in 6 hrs post fertilized zebrafish embryo assessed as lethal effect on egg coagulation up to 50 uM up to 120 hrs post fertilization by inverted microscopic method; parameters: species or system Danio rerio; conditions: in vivo
[16] = system: Ebolavirus; experiment: Antiviral activity against Ebolavirus H. sapiens-wt/1995/Kikwit-9510621 infected in human HeLa cells assessed as inhibition of viral infection at 2 uM treated for 2 hrs after viral infection and measured after 24 hrs by EboV GP immunostaining based high content imaging analysis; assay type: functional, organism-based
[17] = Toxicity in 6 hrs post fertilized zebrafish embryo assessed as teratogenic effect by measuring malformation of sacculi/otoliths up to 50 uM up to 120 hrs post fertilization by inverted microscopic method; parameters: species or system Danio rerio; conditions: in vivo
[18] = system: Ebolavirus; experiment: Antiviral activity against Ebolavirus H. sapiens-wt/1995/Kikwit-9510621 infected in HFF assessed as inhibition of viral infection pretreated for 2 hrs followed by viral infection and measured after 48 hrs by EboV GP immunostaining based high content imaging analysis; assay type: functional, organism-based; conditions: Orthoebolavirus
[19] = Selectivity index, ratio of toxic concentration for hepatotoxicity in transgenic l-fabp:EGFP zebrafish embryo to EC50 for Ebolavirus H. sapiens-wt/1995/Kikwit-9510621; assay type: toxicity; conditions: read-out: Selectivity Index
[20] = Toxicity in 6 hrs post fertilized zebrafish embryo assessed as teratogenic effect by measuring pericardial edema up to 50 uM up to 120 hrs post fertilization by inverted microscopic method; parameters: species or system Danio rerio; conditions: in vivo
[21] = target: Procathepsin L (Homo sapiens) (UniProt P07711); experiment: Inhibition of cathepsin L activity in human HeLa cells at 2 uM after 6 hrs by HCA; assay type: cell-based
Procathepsin L (Homo sapiens), sequence (P07711 114-333 limits assumed): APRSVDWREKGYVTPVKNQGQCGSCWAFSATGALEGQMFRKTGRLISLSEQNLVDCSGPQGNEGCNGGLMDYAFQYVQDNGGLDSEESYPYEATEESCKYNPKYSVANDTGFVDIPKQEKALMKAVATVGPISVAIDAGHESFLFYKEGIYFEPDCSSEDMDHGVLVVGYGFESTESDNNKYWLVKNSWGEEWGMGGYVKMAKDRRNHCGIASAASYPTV

[22] = system: HeLa; experiment: Inhibition of lysosome fusion with autophagosome in human HeLa cells harboring GFP-LC3 assessed as increase in GFP-LC3-2 clustering up to 50 uM after 6 hrs by Western blot analysis; assay type: functional, cell-based
Summary of the method: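 HeLa cells were exposed to compound for 6 h, then lysed and analysed by Western blot.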

[23] = system: HeLa; experiment: Induction of lysosomotropism in human HeLa cells infected with Ebolavirus assessed as clustering of late endosomes/lysosomes in cytoplasm at 2 uM for 1 hr by Lysosensor DND189 staining based assay; assay type: functional, cell-based
Summary of the method: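 HeLa cells treated 1 h (2 μM; bafilomycin A1 0.01 μM as control), then LysoSensor DND 189 for 10 min. Washed and imaged live at 443/505 nm (dye) and 405/450 nm (compound). Fluorescence intensity/area quantified. Mean ± SD of 8 wells, about 3000 cells each, three independent experiments.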

[24] = target: Cathepsin B (Homo sapiens) (UniProt P07858); experiment: Inhibition of cathepsin B activity in human HeLa cells at 2 uM after 12 hrs by magic red substrate based fluorescence assay; assay type: cell-based
Summary of the method: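 HeLa cells were exposed to compound for 12 h, then given the Magic Red cathepsin B peptide reporter, washed, and imaged at Ex/Em 590/630. Total intensity and average area of red fluorescence were scored by high-content analysis. Eight wells per point, about 3000 cells/well, mean ± SD, three independent experiments.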

[25] = system: HeLa; experiment: Cytotoxicity against human HeLa cells at 50 uM after 2 hrs; assay type: cell-based
[26] = target: Albumin (Homo sapiens, UniProt P02768); experiment: Binding affinity to human serum albumin at compound to protein molar ratio of 1:20 after 10 mins by fluorescence spectral analysis; assay type: ADME; conditions: isolated protein
Albumin, sequence (P02768 whole entry): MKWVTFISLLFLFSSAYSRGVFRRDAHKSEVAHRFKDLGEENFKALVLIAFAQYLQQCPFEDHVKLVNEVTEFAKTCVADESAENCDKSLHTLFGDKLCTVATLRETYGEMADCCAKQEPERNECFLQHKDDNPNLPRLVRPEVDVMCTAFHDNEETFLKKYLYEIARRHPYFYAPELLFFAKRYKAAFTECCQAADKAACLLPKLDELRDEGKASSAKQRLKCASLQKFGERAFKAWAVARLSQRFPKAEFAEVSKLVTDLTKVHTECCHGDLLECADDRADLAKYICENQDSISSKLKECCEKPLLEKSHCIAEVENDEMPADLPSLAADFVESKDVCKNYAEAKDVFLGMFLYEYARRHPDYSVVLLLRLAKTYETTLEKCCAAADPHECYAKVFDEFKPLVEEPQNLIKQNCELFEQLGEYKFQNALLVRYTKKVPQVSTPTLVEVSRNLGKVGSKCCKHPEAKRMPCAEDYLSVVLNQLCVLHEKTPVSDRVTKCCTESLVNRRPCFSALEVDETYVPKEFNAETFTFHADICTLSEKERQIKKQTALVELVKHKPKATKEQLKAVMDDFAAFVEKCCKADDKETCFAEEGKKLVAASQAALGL
Summary of the method: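 Protein fluorescence spectra recorded while compound was added in increasing amounts. Stern-Volmer binding constant (KSV) derived from the fluorescence change.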

[27] = Selectivity index, ratio of CC50 for human HeLa cells to EC50 for Ebolavirus H. sapiens-wt/1995/Kikwit-9510621 infected in human HeLa cells; assay type: toxicity, cell-based; conditions: read-out: Ratio CC50/EC50
[28] = Toxicity in 6 hrs post fertilized zebrafish embryo assessed as teratogenic effect by measuring yolk edema up to 50 uM up to 120 hrs post fertilization by inverted microscopic method; parameters: species or system Danio rerio; conditions: in vivo
[29] = Selectivity index, ratio of CC50 for HFF to EC50 for Ebolavirus H. sapiens-wt/1995/Kikwit-9510621 infected in human HeLa cells; assay type: toxicity, cell-based; conditions: read-out: Ratio CC50/EC50

Structure (SMILES) | Activity [1] | Activity [2] | EC90 [3] | EC50 [3] | Activity [4] | Activity [5] | Activity [6] | Activity [7] | LC50 [7] | Activity [8] | Activity [9] | Activity [10] | Activity [11] | Activity [12] | Activity [13] | selectivity ratio [14] | Activity [15] | Activity [16] | Activity [17] | EC50 [18] | other results
Cl.Cl.Cl.Cl.c1cc(NCCN2CCOCC2)c2ccc3c(ccc4c(NCCN5CCOCC5)ccnc43)c2n1 | Non-Toxic | Active | < 5000 nM | 700 nM | Non-Toxic | Active | Non-Toxic | Dose-dependent effect | 72100 nM | Non-Toxic | inactive | Non-Toxic | Non-Toxic | Non-Toxic | Non-Toxic | 70 to 100 | Non-Toxic | inactive | Non-Toxic | 550 nM | EC90 [18]: 1360 nM; selectivity ratio [19]: 103; Activity [20]: Non-Toxic; inhibition [21]: Active; inhibition [22]: Active; Activity [23]: Active; inhibition [24]: Active; Activity [25]: Toxic; KSV [26]: 1.13 ×10⁵ /M; selectivity ratio [27]: > 28.5; Activity [28]: Non-Toxic; selectivity ratio [29]: > 36.5
Cl.Cl.Cl.Cl.c1cc(NCCCCN2CCOCC2)c2ccc3c(ccc4c(NCCN5CCOCC5)ccnc43)c2n1 | Non-Toxic | Active | 850 nM | 260 nM | Non-Toxic | Active | Non-Toxic | Dose-dependent effect | 18900 nM | Non-Toxic | inactive | Non-Toxic | Non-Toxic | Non-Toxic | Non-Toxic | 70 to 100 | Non-Toxic | inactive | Non-Toxic | 210 nM | EC90 [18]: 780 nM; selectivity ratio [19]: 73; Activity [20]: Non-Toxic; inhibition [21]: Active; inhibition [22]: Active; Activity [23]: Active; inhibition [24]: Active; Activity [25]: Toxic; KSV [26]: 8.85 ×10⁴ /M; selectivity ratio [27]: 30; Activity [28]: Non-Toxic; selectivity ratio [29]: 11.2

— ChEMBL document CHEMBL4330057, “Second generation of diazachrysenes: Protection of Ebola virus infected mice and mechanism of action” (Eur J Med Chem, 2019)
